Reference: ChEMBL document CHEMBL1127795, “Small-molecule immunostimulants. Synthesis and activity of 7,8-disubstituted guanosines and structurally related compounds” (1994)
Several values for one entry are separate records, joined by “and”; a condition that tells them apart may be missing. Equal values may be shown once.

Legend:
Mus musculus [1] = experiment: In vivo natural killer cell response in splenocytes of mice injected with 2 mg intravenous dose % lysis of YAC-1 cells at effector: target ratio of 25:1; format: functional
Outline: (§1)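 Mice dosed intravenously with 2 mg compound, with saline as the vehicle control. Spleens were removed 48 h later. Splenocytes were tested against 5 × 10⁴ ⁵¹Cr-labelled YAC-1 target cells in a 4-h ⁵¹Cr-release assay at four effector:target ratios. Results are mean % lysis ± one standard deviation, N = 3–5 mice per group.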

Mus musculus [2] = experiment: In vivo natural killer cell response in splenocytes of mice injected with 2 mg intravenous dose % lysis of YAC-1 cells at effector: target ratio of 100:1; format: functional; outline: as §1
Mus musculus [3] = species: Mus musculus; experiment: Augment antibody response of B cells to sheep red blood cell (SRBC) challenge (adjuvanticity); format: functional; conditions: read-out: ED50 (the source's name)
Outline: (§2)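 CBA/CaJ spleen cells depleted of T cells with anti-T cell monoclonal antibody (1:1000, 30 min, 4 °C) then complement (37 °C, 45 min). Cultured ± 0.1% SRBC antigen in serum-containing medium with compound from zero to 10⁻³ M for 4 d. Plaque-forming cells counted in agarose with guinea pig complement. ED50 and maximal response relative to a concurrent standard.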

Mus musculus [4] = experiment: In vivo natural killer cell response in splenocytes of mice injected with 2 mg intravenous dose % lysis of YAC-1 cells at effector: target ratio of 50:1; format: functional; outline: as §1
Mus musculus [5] = experiment: In vivo natural killer cell response in splenocytes of mice injected with 2 mg parenteral dose % lysis of YAC-1 cells at effector: target ratio of 200:1; format: functional
Outline: (§3)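 Each mouse received 2 mg compound, and spleens were taken at 48 h. Splenocyte NK activity was measured as specific lysis of 5 × 10⁴ ⁵¹Cr-labelled YAC-1 cells over 4 h at four effector:target ratios. Results are mean % lysis ± one standard deviation, N = 3–5 mice per group.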

Mus musculus [6] = experiment: In vivo natural killer cell response in splenocytes of mice injected with 2 mg intravenous dose % lysis of YAC-1 cells at effector: target ratio of 200:1; format: functional; outline: as §1
YAC-1 [7] = experiment: Percent of maximum response was tested for its ability to stimulate the natural killer response in murine in vitro cell assays; format: functional, Mus musculus
Mus musculus [8] = species: Mus musculus; experiment: Ability to act as B-cell mitogens; format: functional; conditions: read-out: ED50 (the source's name)
Outline: (§4)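 CBA/CaJ mouse spleen cells (1 × 10⁵/0.2 mL) exposed to graded compound concentrations, dissolved in water or DMSO and diluted in medium, for 24 h. [³H]thymidine then added for a further 24 h; incorporation by scintillation counting. ED50 and maximal response expressed relative to a concurrently run standard (loxoribine in most cases).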

YAC-1 [9] = experiment: Stimulation of natural killer (NK) response in Yac-1 cell line (mouse, lymphoma); format: functional; conditions: read-out: ED50 (the source's name)
Mus musculus [10] = species: Mus musculus; experiment: Percent of maximum response was tested to augment the antibody response of B cells to sheep red blood cell challenge; format: functional; outline: as §2
Mus musculus [11] = experiment: In vivo natural killer cell response in splenocytes of mice injected with 2 mg parenteral dose % lysis of YAC-1 cells at effector: target ratio of 50:1; format: functional; outline: as §3
Mus musculus [12] = experiment: In vivo natural killer cell response in splenocytes of mice injected with 2 mg parenteral dose % lysis of YAC-1 cells at effector: target ratio of 100:1; format: functional; outline: as §3
Mus musculus [13] = species: Mus musculus; experiment: Percent of maximum response was tested for its ability to act as B-cell mitogens (mitogenicity); format: functional; outline: as §4
YAC-1 [14] = experiment: Percent of maximum response was tested for its ability to stimulate the natural killer (NK) response in murine in vitro cell assays; format: functional, Mus musculus
Mus musculus [15] = species: Mus musculus; experiment: Effective dose was tested for its ability to act as B-cell mitogens (mitogenicity); format: functional; conditions: read-out: ED50 (the source's name); outline: as §4
YAC-1 [16] = experiment: Tested for its ability to stimulate the natural killer (NK) response in murine in vitro cell assays; format: functional; conditions: Mus musculus, read-out: ED50 (the source's name)
Mus musculus [17] = experiment: In vivo natural killer cell response in splenocytes of mice injected with 2 mg subcutaneous dose. % lysis of YAC-1 cells at effector: target ratio of 100:1; format: functional
Outline: (§5)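 Mice dosed subcutaneously with 2 mg compound, with sesame oil as the vehicle control. Splenocytes were harvested 48 h after dosing and assayed in a 4-h ⁵¹Cr-release test against 5 × 10⁴ labelled YAC-1 cells at four effector:target ratios. Results are mean % lysis ± one standard deviation, 3–5 mice per group.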

Mus musculus [18] = experiment: In vivo natural killer cell response in splenocytes of mice injected with 2 mg subcutaneous dose. % lysis of YAC-1 cells at effector: target ratio of 200:1; format: functional; outline: as §5
Mus musculus [19] = experiment: In vivo natural killer cell response in splenocytes of mice injected with 2 mg subcutaneous dose. % lysis of YAC-1 cells at effector: target ratio of 50:1; format: functional; outline: as §5
Mus musculus [20] = experiment: In vivo natural killer cell response in splenocytes of mice injected with 2 mg subcutaneous dose. % lysis of YAC-1 cells at effector: target ratio of 25:1; format: functional; outline: as §5
Mus musculus [21] = experiment: In vivo natural killer cell response in splenocytes of mice injected with 2 mg intravenous dose. % lysis of YAC-1 cells at effector: target ratio of 50:1; format: functional; outline: as §1
Mus musculus [22] = experiment: In vivo natural killer cell response in splenocytes of mice injected with 2 mg parenteral dose. % lysis of YAC-1 cells at effector: target ratio of 50:1; format: functional; outline: as §3
Mus musculus [23] = experiment: In vivo natural killer cell response in splenocytes of mice injected with 2 mg intravenous dose. % lysis of YAC-1 cells at effector: target ratio of 100:1; format: functional; outline: as §1
Mus musculus [24] = experiment: In vivo natural killer cell response in splenocytes of mice injected with 2 mg intravenous dose. % lysis of YAC-1 cells at effector: target ratio of 200:1; format: functional; outline: as §1
Mus musculus [25] = experiment: In vivo natural killer cell response in splenocytes of mice injected with 2 mg parenteral dose. % lysis of YAC-1 cells at effector: target ratio of 25:1; format: functional; outline: as §3
Mus musculus [26] = experiment: In vivo natural killer cell response in splenocytes of mice injected with 2 mg parenteral dose. % lysis of YAC-1 cells at effector: target ratio of 100:1; format: functional; outline: as §3
YAC-1 [27] = experiment: Stimulation of natural killer (NK) response in Yac-1 cell line (mouse, lymphoma); Neg indicates a response lower than vehicle control; format: functional, cell-based
Mus musculus [28] = species: Mus musculus; experiment: Effective dose for its ability to act as B-cell mitogens (mitogenicity); Neg indicates a response lower than vehicle control; format: functional; outline: as §4
Mus musculus [29] = species: Mus musculus; experiment: Tested to augment the antibody response of B cells to sheep red blood cell (SRBC) challenge (adjuvanticity); Neg indicates a response lower than vehicle control; format: functional, cell-based; outline: as §2

SMILES	EC50 (Mus musculus [3]) [µM]	Max response (YAC-1 [7]) [%]	EC50 (Mus musculus [8]) [µM]	EC50 (YAC-1 [9]) [µM]	Max response (Mus musculus [10]) [%]	Max response (Mus musculus [13]) [%]	ED50 (YAC-1 [27])	ED50 (Mus musculus [28])	ED50 (Mus musculus [29])	other results
C=CCn1c(=O)n(C2C=CC(CO)O2)c2nc(N)nc(O)c21 (stereo unspecified)	6	89	30	11	45	84				Ratio (Mus musculus [1]): 16.1; Ratio (Mus musculus [2]): 36.4; Ratio (Mus musculus [4]): 25.7; Ratio (Mus musculus [5]): 50.8; Ratio (Mus musculus [6]): 47.4; Ratio (Mus musculus [11]): 25.2; Ratio (Mus musculus [12]): 33.2 and 15.7
C=CCn1c(=O)n(C2CN(CCCC)CC(CO)O2)c2nc(N)nc(O)c21 (stereo unspecified)	5				38	52				Max response (YAC-1 [14]): 94%; EC50 (Mus musculus [15]): 49 µM; EC50 (YAC-1 [16]): 17 µM
Nc1nc(O)c2c(n1)n(C1OC(CO)[C@@H](O)[C@H]1O)c(=O)n2Cc1ccc([N+](=O)[O-])cc1 (stereo partly specified)	40	50	50	48	147	16				Ratio (Mus musculus [17]): 20.7; Ratio (Mus musculus [18]): 27.4 and 9.9; Ratio (Mus musculus [19]): 15.8
C=CCn1c(=O)n([C@@H]2O[C@H](CO)[C@@H](O)[C@H]2O)c2nc(N)[nH]c(=O)c21 [LOXORIBINE]	3	100	10	13	100	100				Ratio (Mus musculus [1]): 22.8; Ratio (Mus musculus [20]): 9.3; Ratio (Mus musculus [5]): 29.6; Ratio (Mus musculus [17]): 19.5; Ratio (Mus musculus [21]): 38.6; Ratio (Mus musculus [22]): 11.8; Ratio (Mus musculus [23]): 48.9; Ratio (Mus musculus [24]): 52.2; Ratio (Mus musculus [25]): 7.7; Ratio (Mus musculus [18]): 27.6; Ratio (Mus musculus [19]): 12.7; Ratio (Mus musculus [26]): 18.9
C=CCn1c(=O)n([C@@H]2O[C@H](CO)[C@H]3OC(C)(CCC(=O)NC)O[C@H]32)c2nc(N)nc(O)c21 (stereo partly specified)		0			9	0	Negative	Negative	Negative	
Cc1nc2nc3c(c(O)n2n1)n(CCN1CCCCC1)c(=O)n3C1OC(CO)[C@@H](O)[C@H]1O (stereo partly specified)		0			1	0.1	Negative	Negative	Negative	
C=CCn1c(=O)n(C2C[C@H](O)C(CO)O2)c2nc(N)nc(O)c21 (stereo partly specified)	30	75		100	99	131				EC50 (Mus musculus [15]): 134 µM
CCCn1c(=O)n(C2CCC(CO)O2)c2nc(NC(=O)C(C)(C)C)nc(O)c21 (stereo unspecified)		0			19	4	Negative	Negative	Negative	
Cn1c(=O)n2c3c1c(=O)nc(N)n3CC1OC2[C@H](O)C1O (single isomer, unassigned)		6			9	0	Negative	Negative	Negative	
